RGS4 block – human RGS4 inhibition; P49798; B-score at 10 µM; HEK293 M3R/RGS4 inducible, Fluo-4 calcium flux; stronger effect = higher value; triggered by carbachol at its EC20; AID 463165; hit rate 0.45% among 310,000;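 active = B-score, a plate-corrected calcium signal, over three deviations above library mean, with baseline fluorescence within five deviations of library mean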;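 also: RGS4 expression induced by doxycycline in cells with stable M3 receptor; B-score is computed from the integrated fluorescence ratio over baseline after carbachol; higher B-score means a larger calcium signal and so more RGS4 inhibition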
Target sequence (P49798 whole entry, looked up): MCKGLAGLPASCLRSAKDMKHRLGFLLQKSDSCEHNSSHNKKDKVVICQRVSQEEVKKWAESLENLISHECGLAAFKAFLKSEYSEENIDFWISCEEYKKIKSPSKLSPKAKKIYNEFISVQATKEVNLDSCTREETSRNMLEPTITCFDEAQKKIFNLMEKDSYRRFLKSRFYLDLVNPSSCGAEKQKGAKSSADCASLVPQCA
MrgX1 antag – antagonists of human MrgX1 receptor. AID 588676. B-score at 10 µM. hit rate 1.3% among 310,000. MRGX1-HEK293 calcium flux, Fluo-4, BAM8-22 antagonism; stronger effect = lower value;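 active = calcium-response B-score plate-corrected more than 3 library SD below zero, starting fluorescence within 5 deviations, no agonist response on first addition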;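 also: peak minus trough fluorescence over baseline after final BAM8-22 challenge near maximal dose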
Target sequence (Q96LB2 whole entry, looked up): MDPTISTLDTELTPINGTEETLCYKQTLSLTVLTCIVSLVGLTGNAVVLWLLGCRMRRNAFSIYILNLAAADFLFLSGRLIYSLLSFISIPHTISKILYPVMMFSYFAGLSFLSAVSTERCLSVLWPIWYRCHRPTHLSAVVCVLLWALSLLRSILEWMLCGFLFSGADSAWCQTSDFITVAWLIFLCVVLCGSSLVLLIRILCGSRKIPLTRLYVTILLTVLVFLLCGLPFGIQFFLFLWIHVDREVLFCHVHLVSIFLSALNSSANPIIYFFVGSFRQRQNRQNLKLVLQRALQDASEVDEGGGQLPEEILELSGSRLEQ
MrgX1 ag – activates human MrgX1 receptor signaling; B-score at 10 µM; hit rate 0.44% among 310,000; AID 588627; Q96LB2; MrgX1-HEK293 cells, Fluo-4 calcium fluorescence, agonist mode; stronger effect = higher value;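 active = calcium response B-score plate-corrected fluorescence ratio at least 3 library SD, with starting fluorescence B-score inside 5 SD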
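Material: MrgX1-expressing HEK293 cells / Dosing: compound as first of three additions / Incubation: overnight seeding, then 1 h dark dye loading / Signal: Fluo-4 NW calcium fluorescence / Evaluation: B-scored fluorescence response ratio / Benchmarks: positive and negative control wells on each plate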
MrgX1 allo act – allosterically activates human MrgX1 receptor signaling; MrgX1-HEK293, Fluo-4 calcium flux, FDSS; stronger effect = higher value; hit rate 0.63% among 310,000; B-score at 10 µM; AID 588675; Q96LB2;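 active = plate-corrected calcium response at least 3 library SD above typical, normal starting fluorescence, not activating the receptor alone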;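 also: compound read alongside a low EC10 to EC30 dose of BAM8-22 agonist; peak minus trough fluorescence over baseline measured at the second addition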
RGS4 pot – potentiators or activators of RGS4; HEK293 M3R/inducible RGS4, carbachol calcium flux Fluo4; stronger effect = lower value; hit rate 0.92% among 310,000; B-score at 10 µM; AID 463111;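 active = B-score of the integrated calcium signal more than 4 SD below the library mean, with starting fluorescence not abnormally high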;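 also: negative B-score means reduced calcium response which marks RGS4 activation or potentiation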
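test system = M3R-expressing HEK293 line, RGS4 induced by doxycycline | probe or stimulus = carbachol at ECmax as muscarinic agonist stimulus | timing = dye loading 30 min 37 °C, buffer rest 30 min RT | signal = calcium dye Fluo4 fluorescence | evaluation = B score from integrated fluorescence ratio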
* hit, by the source's call; i = inactive; . = not tested or not shown. Hits are enriched below; roughly 3.5% of the tested compounds scored in any of these assays.

SMILES	RGS4 block	MrgX1 antag	MrgX1 ag	MrgX1 allo act	RGS4 pot
Nc1ccc(-c2nc(-c3ccccc3)nc3ccccc23)cc1	i	i	i	i	i
CCCNC(=O)c1ccccc1NC(=O)Nc1ccccc1C	.	i	i	i	.
O=C(OCC(=O)N1CCN(C(=O)c2ccco2)CC1)c1cc(-c2ccc(Cl)c(Cl)c2Cl)nc2ccccc12	i	i	i	i	i
COc1ccc2c(c1)c1nnc(SCC(=O)Nc3ccccc3F)nc1n2C	i	i	i	i	i
CCc1ccc(NC(=O)CN(c2cc(C)cc(C)c2)S(=O)(=O)c2c(C)[nH]c(=O)[nH]c2=O)cc1	i	i	i	i	i
CC1(c2ccc(OC(F)F)cc2)NC(=O)N(CC(=O)Nc2cccc(F)c2)C1=O (configuration not stated)	i	-6.15*	i	i	i
COc1ccc(CCNC(=O)C(=O)NCC2CCCN2S(=O)(=O)c2ccccc2)cc1OC (configuration not stated)	i	i	i	i	-9.41*
N#CC1=C(N)SC(N)=C(C#N)C1CCc1ccccc1	i	-5.14*	i	i	i
CN(C)CCOC(=O)NC12CC3CC(CC(C3)C1)C2	i	i	i	i	i
Oc1ccccc1N1CCN(c2ncnc3scc(-c4ccccc4)c23)CC1	i	i	i	i	-7.36*
Cc1ccc(CC(=O)N2CC(C)OC(C)C2)cc1 (configuration not stated)	i	i	i	i	i
O=C(CN1C(=O)/C(=C\c2ccccc2Cl)Oc2ccccc21)NCc1cccnc1	i	i	i	i	i
CN=C(Nc1ccc(C(=O)OC)cc1)SC1CC(=O)N(c2ccccc2F)C1=O (configuration not stated)	i	i	i	i	i
CCN(CC)C(=O)CSc1ncnc2c(-c3ccc(OC)cc3)nsc12	i	i	i	i	i
Oc1cccc(-c2nc3ccccc3s2)c1	i	i	i	i	i
Cc1ccc(-n2c(-c3ccncc3)n[nH]c2=S)c(C)c1	i	i	i	i	i
CCOC(=O)CCc1c(C)c2ccc(OCc3cc([N+](=O)[O-])ccc3OC)cc2oc1=O	i	i	i	i	i
O=C(CSc1nc2ccccc2n1CC(=O)N1CCCC1)NCc1ccc2c(c1)OCO2	i	i	i	i	i
Cc1cc(NC(=O)CSc2nnc(N)s2)c([N+](=O)[O-])cc1C	i	-7.05*	i	i	i
CCCCC(CC)C(=O)Nc1ncc([N+](=O)[O-])s1 (configuration not stated)	i	i	i	7.41*	i
O=C1NN(c2ccc(F)cc2)C(=O)/C1=C\c1cnn(-c2ccccc2)c1	i	i	i	i	i
CN1CCN(S(=O)(=O)c2csc(C(N)=O)c2)CC1	i	i	i	i	i
CCOc1cc(/C=N/NC(=O)c2nn(C)cc2Br)ccc1OCc1ccccc1	i	-6.81*	i	i	i
O=C(CN1C(=O)NC2(CCCC2)C1=O)NCCC1=CCCCC1	i	i	i	i	-7.28*
CCN1/C(=C/c2ccc3ccccc3[n+]2CCCS(=O)(=O)[O-])C=Cc2cc(C)ccc21	i	i	i	i	i
SMILES	RGS4 block	MrgX1 antag	MrgX1 ag	MrgX1 allo act	RGS4 pot
C=C(C)Cn1c(-c2cccc([N+](=O)[O-])c2)n[nH]c1=S	i	-4.79*	i	i	i
C=CCOCC(O)CS(=O)(=O)Cc1ccc(Cl)cc1 (configuration not stated)	i	i	i	i	i
C#CCOCCOCCOCCNc1nc(N2CCN(C(=O)CCCCCCCCCCNC(=O)[C@H](CCCCN)n3cc(CCO)nn3)CC2)nc(N2CCN(C(=O)CCCCCCCCCCNC(=O)[C@H](CCCCN)n3cc(CCO)nn3)CC2)n1	.	i	i	i	.
N#Cc1ccsc1NC(=O)c1ccc(Cl)c([N+](=O)[O-])c1	i	-4.92*	i	i	i
CC(C)NC(=O)c1sc(=S)n2c1[nH]c(=O)c1ccc(C(=O)NCCc3ccc(Cl)cc3)cc12	i	-5.9*	i	i	-8.22*
Cc1ccc(S(=O)(=O)CCC(=O)N(C)c2c(N)n(Cc3ccccc3)c(=O)[nH]c2=O)cc1	i	i	i	i	i
CCOc1ccc(/C=N/OCC(=O)NCc2ccc3c(c2)OCO3)cc1OC	i	-5.92*	i	i	i
O=C(CSc1nnc(-c2cccc(F)c2)o1)NC1CCCC1	i	.	.	.	i
O=[N+]([O-])c1cccc(CSc2cccc[n+]2[O-])c1	i	i	i	i	i
CCOC(=O)[C@@H]1[C@H]2COc3cc(OC)ccc3[C@@H]2N2C(=O)N(c3ccc(Br)cc3)C(=O)[C@]12C	i	i	i	i	i
CC(C)OC(=O)c1c2nc3ccccc3nc2n2c1[nH]c(=O)c1ccccc12	i	i	31.8*	i	i
COc1cccc(/C=N/Nc2ncnc3scc(-c4ccccc4)c23)c1O	i	i	i	i	-10.4*
CCc1nnc(NC(=O)c2nn(-c3ccccc3)nc2C)s1	i	i	i	i	i
O=C(O)CC1SC(N/N=C/c2ccc(Br)cc2)NC1=O (configuration not stated)	i	-5.71*	i	i	i
Cc1cc(C)nc(NS(=O)(=O)c2ccc(NC(=O)Nc3ccccc3F)cc2)n1	i	i	i	i	i
CCC(C)(C)NC(=O)C(c1ccc(F)cc1)N(Cc1cccc(OC)c1)C(=O)c1cnccn1 (configuration not stated)	i	i	i	i	i
COc1cc(/C=C2/SC(=Nc3ccc(O)cc3)NC2=O)ccc1O	i	-5*	i	i	i
CCN(CC)CCNC(=O)C1CCCCN1S(=O)(=O)c1cccc([N+](=O)[O-])c1 (configuration not stated)	i	i	i	i	i
Cc1cccc(-n2c(C)cc(/C=N/n3cnnc3)c2C)c1	i	i	i	i	-7.32*
CCOC(=O)[C@@H]1[C@H]2COc3cc(OC)ccc3[C@@H]2N2C(=O)N(c3ccc(C)cc3)C(=O)[C@]12C	i	i	i	i	i
O=C(/C=C/c1ccco1)NC(=S)Nc1ccccc1	i	i	i	12.9*	i
COc1ccccc1C(=O)NCC(C)(C)CN=C1NS(=O)(=O)c2ccccc21	i	i	i	i	i
CC(C)c1ccc(/C=C/C(=O)NCc2ccc(S(N)(=O)=O)cc2)cc1	i	-6.83*	i	i	i
COC(=O)C1CCN(CC(=O)Nc2cc(Cl)ccc2OC)CC1	i	i	i	20.9*	i
Cn1cnc2c(NCc3ccco3)ncnc21	i	i	i	i	i
COC(=O)c1ccccc1NC(=O)c1cc([N+](=O)[O-])nn1Cc1ccccc1	i	i	i	i	i
CCC(C)n1c(=S)[nH]c2c(sc3ccc([N+](=O)[O-])cc32)c1=O (configuration not stated)	i	i	i	9.21*	i

Assay outcomes as filed in PubChem.
